In ChEMBL document CHEMBL4480403, “DDX3X Helicase Inhibitors as a New Strategy To Fight the West Nile Virus Infection” (J Med Chem, 2019):
pEC50, pIC50: −log10 of the molar value. Activity calls are given as the source filed them. The rule behind the calls is not given here.

Assays:
[1] = target: T1, ATP-dependent RNA helicase DDX3X (Homo sapiens, UniProt O00571); assay: Inhibition of full length His-tagged human DDX3X expressed in Escherichia coli assessed as reduction in DDX3X helicase activity using FAM-labeled double stranded RNA as substrate after 40 mins by FRET assay relative to control
How it was run: (§1)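 Recombinant His-tagged full-length DDX3X expressed in E. coli, Ni-NTA purified. Unwinding of FAM-labelled dsRNA, with capture strand at 100 nM, in Tris-HCl pH 8, 70 mM KCl, 2 mM MgCl2, 2 mM DTT, 2 mM ATP. Started with DDX3X, 37°C, 40 min, fluorescence read every 30 s. Initial slope gives unwinding rate; IC50 by nonlinear regression of triplicates.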

[2] = target: T2, ATP-dependent RNA helicase DDX1 (Homo sapiens, UniProt Q92499); assay: Inhibition of human DDX1 helicase activity
T2 sequence (Q92499 whole entry): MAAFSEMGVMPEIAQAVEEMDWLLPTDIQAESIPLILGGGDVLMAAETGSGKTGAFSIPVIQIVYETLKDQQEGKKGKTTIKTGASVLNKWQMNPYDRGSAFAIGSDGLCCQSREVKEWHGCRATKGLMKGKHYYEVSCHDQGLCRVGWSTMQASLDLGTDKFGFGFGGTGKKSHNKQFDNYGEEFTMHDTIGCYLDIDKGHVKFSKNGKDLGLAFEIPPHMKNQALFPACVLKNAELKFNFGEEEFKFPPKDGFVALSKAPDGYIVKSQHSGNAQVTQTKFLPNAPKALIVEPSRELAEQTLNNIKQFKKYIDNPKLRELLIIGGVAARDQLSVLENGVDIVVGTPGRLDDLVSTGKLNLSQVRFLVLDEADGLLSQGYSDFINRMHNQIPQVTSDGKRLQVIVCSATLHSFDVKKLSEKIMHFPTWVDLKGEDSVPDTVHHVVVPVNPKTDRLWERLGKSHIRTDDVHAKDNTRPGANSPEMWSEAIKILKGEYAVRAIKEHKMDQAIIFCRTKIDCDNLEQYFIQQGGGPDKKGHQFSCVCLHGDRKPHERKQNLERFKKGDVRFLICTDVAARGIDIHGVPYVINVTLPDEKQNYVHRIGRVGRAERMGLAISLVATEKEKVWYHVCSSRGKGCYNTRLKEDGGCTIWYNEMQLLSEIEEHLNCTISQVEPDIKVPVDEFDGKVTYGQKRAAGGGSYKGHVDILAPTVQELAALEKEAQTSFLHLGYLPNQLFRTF

[3] = (§2) Cytotoxicity against human HuH7 cells after 3 days by MTT assay; assay type: cell-based, Huh-7; conditions: human, HuH7 cells
How it was run: (§3)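 Huh7 cells (2.5 × 10^4 per well) adhered overnight. Confluent monolayers washed, then treated with compound (final 100–0.01 μM) or DMSO control for 3 days at 37°C. Viability by MTT, absorbance 570 nm, expressed relative to DMSO-treated cells.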

West Nile virus [4] = assay: Antiviral activity against West Nile virus infected in human HuH7 cells incubated for 4 days by crystal violet staining based plaque reduction assay; assay type: functional, organism-based; conditions: Huh-7, 96 h
How it was run: (§4)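 Huh7 cells (2.5 × 10^5 per well, overnight) infected with lineage 2 WNV at MOI 0.1 for 1 h at 37°C, washed, then compound added in 10-fold dilutions (final 100–0.01 μM) with DMSO as virus control. Agarose overlay, 4 days at 37°C, methanol fixation, crystal violet staining. PFU relative to DMSO; IC50 by exponential fit at 50% PFU. Duplicates, repeated at least twice.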

[5] = Metabolic stability in human liver microsomes at 50 uM after 60 mins in presence of NADPH-generating system by LC-UV-MS analysis; assay type: ADME, Microsome; conditions: read-out: Stability
How it was run: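 Compound at 50 μM final (DMSO ≤2%) incubated with human liver microsomes (0.2 mg/mL) and NADPH-generating system in 125 mM phosphate buffer pH 7.4, 37 °C, 60 min. Remaining compound measured by LC-ESI-MS in positive ion mode, with UV at 280 nm.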

Huh-7 = assay: as §2; assay type: cell-based; conditions: Homo sapiens, Huh-7, 72 h; how it was run: as §3
Vero = assay: Cytotoxicity against African green monkey Vero cells after 3 days by MTT assay; assay type: cell-based; conditions: Chlorocebus sabaeus, 72 h
How it was run: (§5)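 Confluent monolayers were washed with PBS and treated in DMEM with DMSO alone (control) or compound at final 100, 10, 1, 0.1, 0.01 μM. Cells were incubated 3 days at 37°C, then given MTT with absorbance read at 570 nm. Cytotoxicity was taken as the OD ratio of treated to DMSO wells, and CC50 was the concentration killing 50% of uninfected cells.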

A549 = assay: Cytotoxicity against human A549 cells after 3 days by MTT assay; assay type: cell-based; conditions: A549, 72 h; how it was run: as §5
West Nile virus [6] = assay: Antiviral activity against West Nile virus infected in African green monkey Vero cells incubated for 4 days by crystal violet staining based plaque reduction assay; assay type: functional, organism-based; conditions: 96 h
How it was run: (§6)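 Cell monolayers at 80–90% confluence were infected with WNV lineage 2 strain at MOI 0.1 for 1 h at 37°C with 5% CO2, then washed. DMSO vehicle or compound (final 100, 10, 1, 0.1, 0.01 μM) was added in duplicate under a 0.5% agarose overlay. Ribavirin served as reference. After methanol fixation and 0.1% crystal violet staining, PFU were expressed relative to DMSO control. IC50 was interpolated at 50% PFU; experiments were repeated at least twice.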

West Nile virus [7] = assay: Antiviral activity against West Nile virus infected in human A549 cells incubated for 4 days by crystal violet staining based plaque reduction assay; assay type: functional, organism-based; conditions: A549, 96 h; how it was run: as §6
[8] = Apparent permeability of the compound by PAMPA; assay type: ADME
How it was run: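 PAMPA: 0.5 mM donor solution in pH 7.4 phosphate buffer, diluted from 1 mM DMSO stock. Filter coated with 1% phosphatidylcholine in dodecane; acceptor 50% DMSO in buffer. Incubated 5 h at room temperature with shaking. Donor and acceptor quantified by LC-UV at 280 nm and Papp calculated. Three plates on different days.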

West Nile virus [9] = assay: Antiviral activity against West Nile virus infected in human HuH7 cells at 1 to 10 uM added after 3 hrs post infection by crystal violet staining based plaque reduction assay; assay type: functional, organism-based
How it was run: (§7)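 Huh7 cells infected with WNV at MOI 0.1; compound at 1 µM and 10 µM added at various times relative to infection. Read-out by viral plaque reduction assay. Means with standard deviation.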

West Nile virus [10] = assay: Antiviral activity against West Nile virus infected in human HuH7 cells at 1 to 10 uM added before 2 hrs post infection by crystal violet staining based plaque reduction assay; assay type: functional, organism-based; how it was run: as §7
West Nile virus [11] = assay: Antiviral activity against West Nile virus infected in human HuH7 cells assessed as reduction in genomic RNA at 1 uM added at 3 hrs hrs post viral infection by PCR analysis; assay type: functional, organism-based
How it was run: (§8)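 Huh7 cells infected with WNV at MOI 0.1; compound at 1 µM added 1 h or 3 h after infection. Total RNA (200 ng) reverse-transcribed with strand-specific primers for genomic or complementary WNV RNA, then quantified by real-time PCR against plasmid standards. Detection limit 10 copies. Means with standard deviation.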

West Nile virus [12] = assay: Antiviral activity against West Nile virus infected in human HuH7 cells assessed as reduction in genomic RNA at 1 uM added at 1 hr post viral infection by PCR analysis; assay type: functional, organism-based; how it was run: as §8
West Nile virus [13] = assay: Antiviral activity against West Nile virus infected in human HuH7 cells assessed as reduction in complementary RNA at 1 uM added at 1 hr post viral infection by PCR analysis; assay type: functional, organism-based; how it was run: as §8
West Nile virus [14] = assay: Antiviral activity against West Nile virus infected in human HuH7 cells assessed as reduction in capsid protein levels at 1 uM added at 1 hr post infection by SDS-PAGE analysis; assay type: functional, organism-based
How it was run: (§9)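 Huh7 cells were infected with WNV at MOI 0.1, with compound at 1 µM added 1 h or 3 h after infection; a no-compound infected control was run alongside. Cell lysates were run on 10% SDS-PAGE and immunoblotted with anti-capsid polyclonal antibody, then peroxidase-conjugated anti-rabbit IgG.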

West Nile virus [15] = assay: Antiviral activity against West Nile virus infected in human HuH7 cells assessed as reduction in capsid protein levels at 1 uM added at 3 hrs post infection by SDS-PAGE analysis; assay type: functional, organism-based; how it was run: as §9
[16] = target: T1, ATP-dependent RNA helicase DDX3X; assay: Competitive inhibition of full length His-tagged human DDX3X expressed in Escherichia coli assessed as reduction in DDX3X helicase activity using 0.024 uM FAM-labeled double stranded RNA as substrate after 40 mins by FRET assay relative to control; how it was run: as §1
[17] = target: T1, ATP-dependent RNA helicase DDX3X; assay: Competitive inhibition of full length His-tagged human DDX3X expressed in Escherichia coli assessed as reduction in DDX3X helicase activity using 0.1 uM FAM-labeled double stranded RNA as substrate after 40 mins by FRET assay relative to control; how it was run: as §1
[18] = target: T1, ATP-dependent RNA helicase DDX3X; assay: Competitive inhibition of human full length His-tagged DDX3X helicase activity expressed in Escherichia coli using FAM-labeled double stranded RNA as substrate at 0.1 uM after 40 mins by fluorescence assay; how it was run: as §1
West Nile virus [19] = assay: Antiviral activity against West Nile virus; assay type: functional, organism-based; how it was run: as §4

T1 sequence (O00571 2-662 limits assumed): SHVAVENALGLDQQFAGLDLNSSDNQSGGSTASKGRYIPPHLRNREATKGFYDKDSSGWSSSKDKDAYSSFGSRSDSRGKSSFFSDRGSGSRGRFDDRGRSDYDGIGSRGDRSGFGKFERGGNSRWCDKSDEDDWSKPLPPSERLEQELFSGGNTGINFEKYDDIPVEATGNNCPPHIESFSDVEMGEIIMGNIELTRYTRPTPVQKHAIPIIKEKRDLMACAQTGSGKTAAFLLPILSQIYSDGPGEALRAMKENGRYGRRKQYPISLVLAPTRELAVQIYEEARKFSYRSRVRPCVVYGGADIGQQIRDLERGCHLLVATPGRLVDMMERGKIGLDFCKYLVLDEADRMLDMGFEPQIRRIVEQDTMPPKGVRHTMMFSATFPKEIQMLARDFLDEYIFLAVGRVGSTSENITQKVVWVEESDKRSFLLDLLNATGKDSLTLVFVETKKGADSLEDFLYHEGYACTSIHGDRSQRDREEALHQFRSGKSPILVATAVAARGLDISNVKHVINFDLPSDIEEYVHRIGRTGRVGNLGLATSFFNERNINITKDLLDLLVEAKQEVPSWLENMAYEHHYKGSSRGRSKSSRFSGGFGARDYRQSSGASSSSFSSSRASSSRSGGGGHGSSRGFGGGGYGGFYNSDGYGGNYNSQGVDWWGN

Compound | inhibition [1] | pEC50 (West Nile virus [4]) | remaining at 1 h, 50 µM [5] | Papp [8] | CC50 at 72 h [3] | also measured
CCCCc1cn(-c2ccc(S(=O)(=O)Nc3ccccc3O)cc2)nn1 | 57% |  |  |  |  | 
CCCCc1cn(-c2ccc(NC(=O)Nc3ccccc3C)cc2)nn1 | 98% | 5.06 | 99% |  | > 200 µM | pIC50 [2]: < 3.70
CCCCc1cn(-c2cccc(S(=O)(=O)Nc3ccccc3C(F)(F)F)c2)nn1 | 98% | 4.64 | 99% | 0.21 ×10⁻⁶ cm/s |  | pIC50 [2]: < 3.70; pIC50 (Huh-7): < 3.70; pIC50 (Vero): < 3.70; pIC50 (A549): 4.67; pEC50 (West Nile virus [6]): 4.92; pEC50 (West Nile virus [7]): 5.47; Activity (West Nile virus [9]): inactive; Activity (West Nile virus [10]): Active; Activity (West Nile virus [11]): inactive; Activity (West Nile virus [12]): Active; Activity (West Nile virus [13]): Active; Activity (West Nile virus [14]): Active; Activity (West Nile virus [15]): inactive
COCCc1cn(-c2cccc(S(=O)(=O)Nc3ccccc3C(F)(F)F)c2)nn1 | 67% |  |  |  |  | 
O=S(=O)(Nc1ccccc1C(F)(F)F)c1cccc(-n2cc(C3CCCCC3)nn2)c1 | 52% |  |  |  |  | 
C[C@@]1(O)[C@H](O)[C@@H](CO)O[C@H]1n1cnc2c(=O)[nH]c(N)nc21 [2'-B-METHYL-GUANOSINE] |  |  |  |  |  | pEC50 (West Nile virus [19]): 4.52

Second part, led by results:

inhibition [1] | pEC50 (West Nile virus [4]) | remaining at 1 h, 50 µM [5] | Papp [8] | Compound | CC50 at 72 h [3] | also measured
31% |  |  |  | CCCCc1cn(-c2cccc(S(=O)(=O)Nc3ccccc3)c2)nn1 |  | 
80% |  |  |  | CCCCc1cn(-c2cccc(S(=O)(=O)Nc3ccc(OC)cc3)c2)nn1 |  | 
98% | 4.18 | 97.1% | 0.71 ×10⁻⁶ cm/s | CCOCc1cn(-c2cccc(S(=O)(=O)Nc3ccccc3C(F)(F)F)c2)nn1 | > 200 µM | 
inactive |  |  |  | CCOCc1cn(-c2cccc(S(=O)(=O)Nc3cccc(N4CCOCC4)c3)c2)nn1 |  | 
83% | 5.64 | 95.6% | 0.1 ×10⁻⁶ cm/s | CCCCc1cn(-c2cccc(S(=O)(=O)Nc3ccccc3O)c2)nn1 | > 200 µM | ID50 [16]: 0.3 µM; ID50 [17]: 2.2 µM; ID50 [18]: 20 µM
98% | 4.89 | 96% | 0.44 ×10⁻⁶ cm/s | CCOCc1cn(-c2cccc(S(=O)(=O)Nc3cccc4cnccc34)c2)nn1 | > 200 µM | 
